# This excerpt belongs to a sample that is enriched for hits.
# G6PDH CS: L. mesenteroides G6PDH inhibitors, counter-screen for G6PDH-coupled screening assays, biochemical, Leuconostoc mesenteroides enzyme | actives 0.12% (n = 200,000) | glucose-6-phosphate dehydrogenase [Leuconostoc mesenteroides] | Purified L. mesenteroides G6PDH, diaphorase/resazurin coupled fluorescence, 45 min | inhibition, % at 5 µM
# PfGluPho inh: PfG6PD enzyme inhibitors, primary screen, biochemical, fluorescence intensity, uHTS; actives 0.78% (n = 350,000); PfGluPho enzyme, NADPH resazurin-diaphorase fluorescence; glucose-6-phosphate dehydrogenase-6-phosphogluconolactonase (Plasmodium falciparum 3D7); inhibition, % at 20 µM;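 active = inhibition reaching at least a set limit at 20 µM in the primary screen, cut at about 59% in these data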;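 note: 0% = DMSO wells with substrate and 100% = DMSO wells lacking glucose-6-phosphate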
# Lmaj promast: Leishmania major promastigote growth inhibition, primary screen; Leishmania major promastigotes, resazurin fluorescence viability; inhibition, % at 10 µM; actives 9% (n = 200,000); AID 1063, 2008;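 note: promastigotes grown with compound for 44 hours at 28 °C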
# Redox H2O2 prof: compounds producing H2O2 with reducing agent – biochemical, NIH compound library profiling, artefact control for MLSCN library redox annotation, primary screen. AID 878, 2007. activation, % at 10 µM. DTT-dependent redox cycling H2O2, phenol red/HRP absorbance; 100% = 100 µM peroxide control, 0% = buffer. actives 0.03% (n = 200,000);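 active = activation of at least 50% relative to the plate's high and low controls in the primary single-dose screen; inactive = activation below 50%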;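 note: compound incubated with DTT at 0.8 mM final as the reducing agent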
# Diaphorase inh: diaphorase inhibitors and chemical oxidizers, primary screen, counter-screen for diaphorase-coupled primary assays, biochemical, uHTS, resorufin fluorescence; diaphorase resazurin-to-resorufin fluorescence, NADH, 16 min; bacterial (C. kluyveri) enzyme, not human; actives 0.69% (n = 190,000); inhibition, % at 20 µM; AID 1217, 2008;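 active = primary screen inhibition at 20 µM above a set limit, cut at about 50% in these data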;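 note: plate controls were DMSO with full reaction for no effect and wells lacking NADH for full effect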
#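 Benchmarks: positive control wells lacking NADH, neutral wells with DMSO only. System: bacterial diaphorase enzyme (C. kluyveri). Input: 0.14 U/mL diaphorase, enzyme working solution. Detection: resorufin fluorescence, excitation 544 nm, emission 590 nm. Times: 16-min room-temperature incubation before reading.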
# Diaph act CS: compounds boosting diaphorase resazurin reduction – biochemical, uHTS, resorufin fluorescence, counter-screen for diaphorase-coupled primary assays, primary screen; activation factor at 20 µM; actives 0.005% (n = 190,000); Diaphorase/resazurin coupled assay, 16 min; active compounds read high; 1 = vehicle wells, 0 = NADH-free wells;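 active = diaphorase activity raised at least twofold by the compound at 20 µM; inactive = activation factor below 2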
#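 Test system: Clostridium kluyveri diaphorase, purified enzyme. Buffer or medium: 50 mM HEPES pH 7.4 buffer plus MgCl2 and Tween 20. Also added: 0.114 mM NADH and 0.1 mM resazurin, final amounts. Dosing: compound 20 µM once, DMSO 1%. Schedule: 16 min enzyme reaction, ambient temperature. Detection: fluorescence of resorufin, 544 nm excitation, 590 nm emission.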
# PfG6PD confirm: PfG6PD inhibitors, hit retest, confirmation, biochemical, fluorescence intensity, single concentration. inhibition, % at 20 µM. shares compounds with PfGluPho inh. recombinant PfGluPho, NADPH-diaphorase-resazurin fluorescence. actives 34% (n = 2,400);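 active = inhibition of at least 50% at 20 µM in any single replicate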;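 note: 0% = DMSO with substrate and 100% = DMSO lacking glucose-6-phosphate substrate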
# Diaphorase 10uM: diaphorase inhibitors and chemical oxidizers, confirmation, counter-screen for P. falciparum G6PD inhibitor project, biochemical, fluorescence intensity, 10 µM NADPH. shares compounds with PfGluPho inh. diaphorase-coupled resazurin reduction, NADPH 10 uM. inhibition, % at 20 µM. actives 39% (n = 820);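 active = average inhibition reaching 50% or more with the compound at 20 µM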;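 note: resorufin red fluorescence formed as diaphorase reduces resazurin using NADPH; 0% = DMSO with enzyme and 100% = DMSO without enzyme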
# Diaph ctr 30uM: diaphorase inhibitors and chemical oxidizers, confirmation, counter-screen for P. falciparum G6PD inhibitor project, biochemical, fluorescence intensity, 30 µM NADPH; AID 504863, 2011; shares compounds with PfGluPho inh; Diaphorase/resazurin coupled assay, resorufin fluorescence; actives 29% (n = 820); inhibition, % at 20 µM;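 active = inhibition averaging 50% or more, tested at 20 µM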;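 note: 0% = DMSO with enzyme and 100% = DMSO wells lacking diaphorase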
# The depositor's hits bear a star; · = no result given; ! = not confirmed by another sample. Cut-off read from the data, not from the text of the source, unless noted: active = inhibition above about 50%; inactive = the rest.
SMILES,G6PDH CS,PfGluPho inh,Lmaj promast,Redox H2O2 prof,Diaphorase inh,Diaph act CS,PfG6PD confirm,others
COc1ccc(OCC(O)CN2CCCCC2)cc1 (stereo not given),10,15,8,0,17,0.8,·,
CCCn1c(=N)n(CC(=O)c2ccc([N+](=O)[O-])cc2)c2ccccc21,-6,73*,64*,-1,4,1,-22,
Cc1cc(C)c2c(N)c(C(=O)N3CCCCCC3)sc2n1,0,70*,-5,2,6,0.9,1,
CN1C[C@@H]2[C@@H]3C(=O)N(Cc4ccccc4)C(=O)[C@@H]3[C@](C)(C1=O)N2C(=O)c1ccc(Cl)cc1,·,-4,·,·,·,·,·,
O=C(COC(=O)Cn1cnc2ccccc21)Nc1ccc(F)c(F)c1,·,0,·,·,·,·,·,
CCC(C)C(=O)Nc1nnc(CCc2ccccc2)s1 (stereo not given),·,2,·,·,·,·,·,
O=C(Cc1csc(NC(=O)c2ccc(F)cc2)n1)NO,12,-11,11,-1,1,1,·,
CC(C)c1cc(C(=O)OCC(=O)N2CCN(C(=O)c3ccco3)CC2)c(O)c(C(C)C)c1,·,6,·,·,·,·,·,
COc1ccc2c3c(ccc2c1)C(=O)/C(=C/O)CC3,·,69*,·,·,·,·,45,
Cc1ccc(-n2c(SCC(=O)NCCN3C(=O)CSC3=O)nnc2-c2ccccc2)cc1C,-14,4,4,0,5,1,·,
Cc1onc(-c2ccccc2)c1C(=O)Nc1nnc(COc2ccc(Cl)cc2)s1,-17,78*,-5,2,27,0.7,49,
S=C(Nc1ccc(Cl)cc1Cl)Nn1cnnc1,17,47,1,0,14,0.9,-24,
CC(C)CNC(=O)CC(=O)N/N=C/c1cccs1,-3,21,-3,-1,2,1,·,
CCCCN(C)C1CCN(C(=S)Nc2ccc(OC)cc2)CC1,4,1,40,0,12,0.9,·,
Cc1ccc(S(=O)(=O)/N=C2\C=C(Nc3cccc(C(=O)O)c3)C(=O)c3ccccc32)c(C)c1,·,70*,·,·,·,·,39,
CCOc1ccccc1/C=N/NC(=O)c1cccc(S(=O)(=O)N(CC)CC)c1,5,110*,-2,-1,16,0.8,60*,Diaphorase 10uM=64*;Diaph ctr 30uM=54*
COc1cc(C(=O)NCC2CCCO2)ccc1OCc1ccccc1Cl (stereo not given),·,-22,·,·,·,·,·,
O=C(NCCC1=CCCCC1)C1CCN(S(=O)(=O)c2ccccc2C(F)(F)F)CC1,·,-9,·,·,·,·,·,
Cc1cc(S(=O)(=O)N2CCOCC2)ccc1OCC(=O)NCc1ccco1,·,0,·,·,·,·,·,
Clc1ccc(-c2nc3cnccn3c2Nc2ccc3c(c2)OCO3)cc1,-35,24,30,-1,30,0.7,·,
Cc1ccc(-c2nnc(Cc3ccc(Cl)cc3)o2)cc1,0,1,-1,-1,19,0.8,·,
Cc1cc(C)cc(C(=O)NCC(=O)OCC(=O)NC2CC2)c1,·,-2,·,·,·,·,·,
CN1CCN(C2=C(Cl)C(=O)c3ccccc3C2=O)CC1,·,107*,·,·,·,·,75*,Diaphorase 10uM=74*;Diaph ctr 30uM=77*
CC(Cc1ccccc1)N1C(=O)c2cccc([N+](=O)[O-])c2C1=O (stereo not given),·,6,·,·,·,·,·,
Cc1ccc(-c2csc(NC(=O)/C=C/c3ccco3)c2C(=O)O)cc1,6,93*,-1,0,2,1,58*,Diaphorase 10uM=58*;Diaph ctr 30uM=59*
SMILES,G6PDH CS,PfGluPho inh,Lmaj promast,Redox H2O2 prof,Diaphorase inh,Diaph act CS,PfG6PD confirm,others
CC(C)C(NC(=O)c1ccc(F)cc1)C(=O)N1CCOCC1 (stereo not given),·,8,·,·,·,·,·,
CCOc1cc(/C=C2\SC(=Nc3ccccc3)N(c3ccccc3)C2=O)ccc1OCC(=O)O,-2,-2,-11,-1,24,0.8,·,
COc1ccc(Cl)cc1NC(=S)N1CC(C)OC(C)C1 (stereo not given),·,-3,·,·,·,·,·,
CCOC(=O)c1c2c(n(-c3ccc(OC)cc3)c1C)C(=O)C(=O)c1ccccc1-2,·,72*,·,·,·,·,36,
CCN1CCCC1CNC(=O)c1ccc2c(c1)NC(=O)/C(=C\c1ccccc1Cl)S2 (stereo not given),·,118*,·,·,·,·,105*,Diaphorase 10uM=-13;Diaph ctr 30uM=-12
O=C(CN1C(=O)NC(Cc2c[nH]c3ccccc23)C1=O)Nc1ccc(F)cc1F (stereo not given),·,-19,·,·,·,·,·,
CCCC(=O)OCCNc1cc(Sc2nc3ccccc3[nH]2)c2nonc2c1[N+](=O)[O-],3,65*,53*,0,39,0.6,39,
N#CC1(c2ccccc2)CCC(=O)N1c1ccccc1 (stereo not given),·,3,·,·,·,·,·,
CCOC(=O)C1CCN(C(=O)Nc2ccc3nc(-c4ccco4)c(-c4ccco4)nc3c2)CC1,1,71*,96*,1,52*,0.5,3,
Cn1cnnc1SCC(=O)Nc1sc2c(c1C(N)=O)CCC2,9,24,-4,-5,48,0.5,·,
O=C(Nc1nc(-c2cc(Cl)sc2Cl)cs1)c1ccc(Br)s1,2,-10,1,3,6,0.9,·,
C=C(C)c1cccc(C(C)(C)NC(=O)Nc2ncccn2)c1,-6,-11,33,2,22,0.8,·,
Cc1ccc(NC(=O)Nc2cccc(Cl)c2)c(C(=O)O)c1,9,42,1,-2,16,0.8,·,
O=C(N/N=C/c1cccc2ccccc12)c1ccccc1Cl,·,83*,·,·,·,·,46,
O=c1[nH]c(NCCO)c(N=Cc2ccccc2)c(=O)[nH]1,·,68*,·,·,·,·,104*,Diaphorase 10uM=79*;Diaph ctr 30uM=43
Cn1c(=O)[nH]c(=O)c2c1nc([N+](=O)[O-])n2Cc1ccccc1,·,86*,·,·,·,·,88*,Diaphorase 10uM=50;Diaph ctr 30uM=51*
CC(C)(C)c1ccc(OCCn2nc(C(=O)O)c3ccccc3c2=O)cc1,·,62*,·,·,·,·,-2,
CCCC(c1nnnn1Cc1ccco1)N1CCN(C(=O)c2ccco2)CC1 (stereo not given),5,-5,3,0,-8,1.1,·,
CC(=O)Oc1ccc(-c2csc(Nc3ccc(S(N)(=O)=O)cc3)n2)cc1,14,62*,55*,1,·,·,11,
CN(CCCC(=O)NCCc1ccccc1)S(=O)(=O)c1ccc([N+](=O)[O-])cc1,·,14,·,·,·,·,·,
COc1ccc(-n2ncc3c2CC(C)(C)CC3NC(=O)c2ccc(OC)o2)cc1 (stereo not given),·,3,·,·,·,·,·,
CNCc1ccccc1Sc1cc(O)ccc1O,58*,92*,0,0,32,0.7,97*,Diaphorase 10uM=53*;Diaph ctr 30uM=18
